IC50 data for 6 compounds are collected here from ChEMBL document CHEMBL3739408, “Antibacterial Prenylated Acylphloroglucinols from Psorothamnus fremontii” (J Nat Prod, 2015).

Converted amounts (≈) assume the structure as drawn. Bounds are passed on as bounds.

One assay concerns Enterococcus faecium. Kind of assay: Antibacterial activity against vancomycin-resistant Enterococcus faecium ATCC 700221 by plate reader analysis. Type of assay: functional, organism-based. Summed up: (§1)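 Strains from ATCC; modified CLSI broth microdilution. Samples in DMSO were serially diluted in 20% DMSO–saline and plated in duplicate. Inocula were set by adjusting OD630 to give the final target CFU/mL. Methicillin and vancomycin were positive controls, with highest test concentrations of 50 and 20 μg/mL. IC50 is the 50% growth inhibition relative to controls, from curve fitting.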

The test system of assay [1] is Staphylococcus aureus. Kind of assay: Antibacterial activity against methicillin-sensitive Staphylococcus aureus ATCC 29213 by plate reader analysis. Type of assay: functional, organism-based. In a few lines:
as §1

The test system of assay [2] is Staphylococcus aureus. Put plainly: Antibacterial activity against methicillin-resistant Staphylococcus aureus ATCC 33591 by plate reader analysis. The class given is functional, organism-based. In a few lines: as §1
Assay [3] deals with Staphylococcus aureus. Put plainly: Antibacterial activity against methicillin-resistant Staphylococcus aureus ATCC 1696 by plate reader analysis. The class given is functional, organism-based. Summed up: as §1
The subject of assay [4] is Staphylococcus aureus. Kind of assay: Antibacterial activity against methicillin-resistant Staphylococcus aureus ATCC 1708 by plate reader analysis. The class given is functional, organism-based. Summed up:
as §1

In assay [5] the test system is Staphylococcus aureus. Kind of assay: Antibacterial activity against methicillin-resistant Staphylococcus aureus ATCC 1717 by plate reader analysis. Type of assay: functional, organism-based. In a few lines:
as §1

The subject of assay [6] is Enterococcus faecalis. Put plainly: Antibacterial activity against vancomycin-sensitive Enterococcus faecalis ATCC 29212 by plate reader analysis. Type of assay: functional, organism-based. Summed up: as §1
The test system of assay [7] is Enterococcus faecalis. Kind of assay: Antibacterial activity against low level vancomycin-resistant Enterococcus faecalis ATCC 51299 by plate reader analysis. Type of assay: functional, organism-based. Summed up: as §1
For another assay, the system named is HepG2. Kind of assay: Cytotoxicity against human HepG2 cells assessed as cell viability after 48 hrs by neutral red-based assay. To be noted: HepG2, 48 h. Summed up: (§2)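 Mammalian cell lines from ATCC: human hepatic carcinoma HepG2, pig kidney epithelial LLC-PK1, and African green monkey kidney Vero. Highest test concentration was 50 μg/mL, and doxorubicin was the positive control at up to 10 μg/mL. IC50 was taken as the concentration giving 50% growth inhibition of the mammalian cells.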

The subject of another assay is LLC-PK1. Kind of assay: Cytotoxicity against pig LLC-PK1 cells assessed as cell viability after 48 hrs by neutral red-based assay. To be noted: Sus scrofa, LLC-PK1, 48 h. Summed up:
as §2

Another assay concerns Vero. Put plainly: Cytotoxicity against African green monkey Vero cells assessed as cell viability after 48 hrs by neutral red-based assay. The note with it: Chlorocebus sabaeus. Summed up: as §2

`CC(C)=CCC1=C2OC(C)(C)CC3OC23C(=O)C(C(=O)C(C)C)=C1O` (centres undefined): the IC50 with Enterococcus faecium amounted to 1.6 µg/mL (≈ 4.62 µM); in the assay with Staphylococcus aureus [1] it was 2.4 µg/mL (≈ 6.93 µM); in the assay with Staphylococcus aureus [2] it was 1.4 µg/mL (≈ 4.04 µM); in the assay on Staphylococcus aureus [3], 8.8 µg/mL (≈ 25.4 µM); with Staphylococcus aureus [4], 8.6 µg/mL (≈ 24.8 µM); in the assay on Staphylococcus aureus [5], 1.6 µg/mL (≈ 4.62 µM). Further, the IC50 in the assay on Enterococcus faecalis [6] is 5.3 µg/mL (≈ 15.3 µM); with Enterococcus faecalis [7], 2.8 µg/mL (≈ 8.08 µM); with HepG2, 31 µg/mL (≈ 89.5 µM); in the assay on LLC-PK1, 30 µg/mL (≈ 86.6 µM); with Vero, 21 µg/mL (≈ 60.6 µM).

With `CC1=C2OC(C)(C)CC3OC23C(=O)C(C(=O)C(C)C)=C1O` (centres undefined), the values for the IC50 in the assay with Staphylococcus aureus [1] and in the assay on Staphylococcus aureus [2] were 10 µg/mL (≈ 34.2 µM) and 11.1 µg/mL (≈ 38 µM), respectively.

With `CCC(C)C(=O)C1=C(O)C(C)=C2OC(C)(C)CC3OC23C1=O` (centres undefined), the IC50 in the assay on Staphylococcus aureus [1] came to 5.6 µg/mL (≈ 18.3 µM); with Staphylococcus aureus [2], 6.2 µg/mL (≈ 20.2 µM).

On to `CN[C@@H](CC(C)C)C(=O)N[C@H]1C(=O)N[C@@H](CC(N)=O)C(=O)N[C@H]2C(=O)N[C@H]3C(=O)N[C@H](C(=O)N[C@@H](C(=O)O)c4cc(O)cc(O)c4-c4cc3ccc4O)[C@H](O)c3ccc(c(Cl)c3)Oc3cc2cc(c3O[C@H]2O[C@@H](CO)[C@H](O)[C@@H](O)[C@@H]2O[C@@H]2C[C@@](C)(N)[C@@H](O)[C@@H](C)O2)Oc2ccc(cc2Cl)[C@H]1O`, for which the IC50 in the assay with Enterococcus faecium is more than 20 µg/mL; in the assay with Enterococcus faecalis [6] it was 1.4 µg/mL (≈ 0.966 µM); in the assay on Enterococcus faecalis [7] it was 3.3 µg/mL (≈ 2.28 µM).

`COc1cccc2c1C(=O)c1c(O)c3c(c(O)c1C2=O)C[C@@](O)(C(=O)CO)C[C@@H]3O[C@H]1C[C@H](N)[C@H](O)[C@H](C)O1` [DOXORUBICIN]: the IC50 in the assay on LLC-PK1 came out at 0.5 µg/mL (≈ 0.92 µM).

Take `COc1cccc(OC)c1C(=O)N[C@@H]1C(=O)N2[C@@H]1SC(C)(C)[C@@H]2C(=O)O` [METHICILLIN]: the IC50 in the assay on Staphylococcus aureus [1] is 0.5 µg/mL (≈ 1.31 µM); in the assay on Staphylococcus aureus [2], more than 50 µg/mL; with Staphylococcus aureus [3], 3 µg/mL (≈ 7.89 µM); in the assay on Staphylococcus aureus [4] it was 3.2 µg/mL (≈ 8.41 µM); with Staphylococcus aureus [5], 26.9 µg/mL (≈ 70.7 µM).

Usually IC50 stands for the point on the concentration scale where inhibition reaches its midpoint.
